Experimental data from different studies.
Protocols differ between the studies behind these lines.
AMY2: Pancreatic alpha-amylase (AMY2, Sus scrofa, UniProt P00690)
D14: D14 (Arabidopsis thaliana, UniProt Q9SQR3)

COc1cc(O)c2c(c1)O[C@H](c1ccccc1)CC2=O gave an inhibition of 12.7% (AMY2; enzyme activity, inhibitor; 50 µM, 30 min).
For CC1=C(/C=C/C(C)=C/C=O)C(C)(C)C[C@H](O)C1, the ΔTm was 0.16 °C (D14; thermal stability, DSF; 10 µM).
For O=c1c(O)c(-c2ccc(O)c(O)c2)oc2cc(O)cc(O)c12, the inhibition was 94.1% (AMY2; enzyme activity, inhibitor; 50 µM).
For C#Cc1cc(-c2cc(Nc3nc(N[C@@H](C)c4ccc(F)cn4)ncc3Cl)n[nH]2)ccc1C=O, the inhibition was 14.9% (MAP kinase-activated protein kinase 5 (MAPKAPK5, Homo sapiens, UniProt Q8IW41); enzyme activity, inhibitor; 0.2 µM).
CC1=CC(O/C=C2/C(=O)OC3c4ccccc4CC23)OC1=O (racemic) has a ΔTm of -7.73 °C (D14; thermal stability; 50 µM).
O=c1cc(-c2ccc(O)c(O)c2)oc2c(Br)c(O)c(Br)c(O)c12 gave an inhibition of 99.8% (AMY2; enzyme activity, inhibitor; 50 µM, 30 min).
Cc1cc(S(=O)(=O)N[C@H]2CC[C@H](CN3CCN(c4ccc(C5CCC(=O)NC5=O)cc4F)CC3)CC2)ccc1Nc1ncc(C(F)(F)F)c(N2CCC[C@](C)(O)C2)n1 (stereo partly drawn) has a remaining binding of 75% (Cyclin-dependent kinase 4, with cyclin D1 (CDK4, Homo sapiens, UniProt P11802); binding, competition with immobilised ligand; 1 µM).
NC/C(=C\F)COc1cccc(Cn2c(=S)[nH]c(=O)c3[nH]cnc32)c1 gave an inhibition of less than 50% (Muscarinic acetylcholine receptor M2 (CHRM2, Homo sapiens, UniProt P08172); ligand displacement, radioligand; 10 µM).
CC1=C(/C=C/C(C)=C/C=O)C(C)(C)CCC1 gave a ΔTm of 0 °C (D14; thermal stability, DSF; 1 µM).
The inhibition of O=c1cc(-c2ccc(O)cc2)oc2c(Br)c(O)c(Br)c(O)c12 is reported as 69.3% (AMY2; enzyme activity, inhibitor; 50 µM).
CC(=O)/C=C/C=C(C)/C=C/C1=C(C)CC(O)CC1(C)C (stereo in doubt) has a ΔTm of 0.09 °C (D14; thermal stability, DSF; 1 µM).
O=c1c(O)c(-c2ccc(O)cc2)oc2c(Br)c(O)c(Br)c(O)c12 gave an inhibition of 100% (AMY2; enzyme activity, inhibitor; 50 µM, 30 min).
CCCCC(=O)Nc1ccc(-c2ccc3ncn(CCC)c(=O)c3c2)cn1 has a remaining binding of 84% (Ephrin type-A receptor 5 (EPHA5, Homo sapiens, UniProt P54756); binding, competition with immobilised ligand; 0.5 µM).
C[C@]1(O)CCCN(c2nc(Nc3ccc(S(=O)(=O)N[C@H]4CC[C@H](CN5CCN(c6ccc(C7CCC(=O)NC7=O)cc6F)CC5)CC4)cc3Cl)ncc2C(F)(F)F)C1 (stereo partly drawn) gave a remaining binding of 100% (Cyclin-dependent kinase 4, with cyclin D3 (CDK4, Homo sapiens, UniProt P11802); binding, competition with immobilised ligand; 1 µM).
The inhibition of O=c1c(O)c(-c2ccc(O)cc2)oc2cc(O)cc(O)c12 is reported as 88.9% (AMY2; enzyme activity, inhibitor; 50 µM, 30 min).
C1=C/COCc2cc(ccc2OCCN2CCCC2)Nc2nccc(n2)-c2cccc(c2)COC/1 has a remaining binding of 100% (Myosin-IIIb (MYO3B, Homo sapiens, UniProt Q8WXR4); binding; 0.1 µM).
For COc1ccc2oc(-c3ccc4nc(N)oc4c3)c/c(=N\c3ccccc3NC(=O)CCN)c2c1, the remaining binding was 110% (Receptor-interacting serine/threonine-protein kinase 1 (RIPK1, Homo sapiens, UniProt Q13546); binding; 1 µM).
With Cc1cc(O)c(-c2ccc([C@@H](C)CN(C)C)cc2)c2c1[nH]c(=O)c1sccc12 the inhibition was -7.06% (Eukaryotic translation initiation factor 2-alpha kinase 3 (EIF2AK3, Homo sapiens, UniProt Q9NZJ5); enzyme activity, inhibitor; 0.1 µM).
